Measured values as given in ChEMBL document CHEMBL3525907, “Studies on the metabolism and biological activity of the epimers of sulindac” (Drug Metab Dispos, 2011).
The source made the active and inactive calls. The calls are words filed in the database; no cut-off is given here.

Tests used:
[1] = biological target: T1, Methionine-R-sulfoxide reductase B1 (Rattus norvegicus, UniProt Q52KJ8); assay: Drug metabolism in rat liver DEAE fraction assessed as MSRB1-mediated DABS-Met formation measured per mg of protein at 200 uM by HPLC analysis; type: ADME, tissue-based
T1 sequence (Q52KJ8 whole entry): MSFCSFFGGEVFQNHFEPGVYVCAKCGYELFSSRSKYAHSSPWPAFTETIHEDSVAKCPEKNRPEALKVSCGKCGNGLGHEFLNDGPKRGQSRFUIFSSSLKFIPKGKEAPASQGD
Summary of the method: (§1)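 Rat liver purification fractions (DEAE, G50 peak) assayed with 200 μM DABS-R-Met(o) in 100 mM Tris pH 7.4, DTT (15 mM) or Trx system (1 mM NADPH, TrxB, TrxA) as reductant, 37°C; acetonitrile stop; DABS-Met resolved on C18 HPLC, absorbance 436 nm; activity per mg protein, expressed as purification factor.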

[2] = biological target: T1, Methionine-R-sulfoxide reductase B1; assay: Drug metabolism in rat liver S100 fraction assessed as MSRB1-mediated DABS-Met formation measured per mg of protein at 200 uM by HPLC analysis; type: ADME, tissue-based
Summary of the method: (§2)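 Fractions (S-100, 30–70% ammonium sulfate cut) from rat liver purification; aliquots incubated with 200 μM (R)-sulindac or 200 μM DABS-R-Met(o) in 100 mM Tris pH 7.4 with 15 mM DTT or Trx system (1 mM NADPH, TrxB, TrxA), 37°C. Stopped with acetonitrile; C18 HPLC, sulindac sulfide at 330 nm, DABS-Met at 436 nm. Specific activity as nmol product/mg protein/h.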

[3] = biological target: T1, Methionine-R-sulfoxide reductase B1; assay: Drug metabolism in rat liver ammonium sulfate fraction assessed as MSRB1-mediated DABS-Met formation measured per mg of protein at 200 uM by HPLC analysis; type: ADME, tissue-based; summary of the method: as §2
[4] = biological target: T1, Methionine-R-sulfoxide reductase B1; assay: Drug metabolism in rat liver G50 fraction assessed as MSRB1-mediated DABS-Met formation measured per mg of protein at 200 uM by HPLC analysis; type: ADME, tissue-based; summary of the method: as §1
[5] = biological target: T1, Methionine-R-sulfoxide reductase B1; assay: Activity of MSRB1 in rat liver DEAE fraction assessed as enzyme-mediated drug metabolism measured per mg of protein at 200 uM by HPLC analysis; type: ADME
Summary of the method: (§3)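 Fractions from rat liver reductase purification (S-100, 30–70% ammonium sulfate cut, DEAE pool, G50 gel filtration) incubated with 200 μM (R)-sulindac in 100 mM Tris pH 7.4 with 15 mM DTT, 37°C, 100 μl; stopped with acetonitrile; sulindac sulfide quantified by C18 HPLC at 330 nm; specific activity as nmol product/mg protein/h.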

[6] = biological target: T1, Methionine-R-sulfoxide reductase B1; assay: Activity of MSRB1 in rat liver ammonium sulfate fraction assessed as enzyme-mediated drug metabolism measured per mg of protein at 200 uM by HPLC analysis; type: ADME; summary of the method: as §3
[7] = biological target: T1, Methionine-R-sulfoxide reductase B1; assay: Activity of MSRB1 in rat liver S100 fraction assessed as enzyme-mediated drug metabolism measured per mg of protein at 200 uM by HPLC analysis; type: ADME; summary of the method: as §3
[8] = biological target: T1, Methionine-R-sulfoxide reductase B1; assay: Activity of MSRB1 in rat liver G50 fraction assessed as enzyme-mediated drug metabolism measured per mg of protein at 200 uM by HPLC analysis; type: ADME; summary of the method: as §3
[9] = Drug metabolism in rat liver cytosolic fraction at 20 nM after 60 mins by HPLC analysis; type: ADME, tissue-based; settings: cytosol, 1 h
[10] = biological target: Cytochrome P450 2C8 (Homo sapiens, UniProt P10632); assay: Drug metabolism assessed as human recombinant CYP2C8-mediated sulindac sulfone formation measured per pmol of protein at 500 uM after 90 mins by HPLC analysis; type: ADME; settings: recombinant enzyme, 1.5 h
Chain of Cytochrome P450 2C8 (P10632 whole entry): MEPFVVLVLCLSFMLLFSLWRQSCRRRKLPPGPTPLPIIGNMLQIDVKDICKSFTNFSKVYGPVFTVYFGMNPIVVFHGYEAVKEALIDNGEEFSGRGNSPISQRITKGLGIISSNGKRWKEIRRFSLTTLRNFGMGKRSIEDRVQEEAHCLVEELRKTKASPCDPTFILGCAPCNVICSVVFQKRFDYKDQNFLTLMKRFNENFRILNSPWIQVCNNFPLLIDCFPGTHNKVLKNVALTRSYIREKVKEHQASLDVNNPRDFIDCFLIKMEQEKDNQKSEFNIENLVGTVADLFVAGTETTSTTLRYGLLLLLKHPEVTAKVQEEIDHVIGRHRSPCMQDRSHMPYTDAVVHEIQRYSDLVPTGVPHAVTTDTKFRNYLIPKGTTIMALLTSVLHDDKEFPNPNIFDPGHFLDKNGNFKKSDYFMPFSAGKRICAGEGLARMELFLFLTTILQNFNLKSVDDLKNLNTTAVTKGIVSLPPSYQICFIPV
Summary of the method: (§4)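 Recombinant rat or human P450 Supersomes (some with cytochrome b5, variable reductase) incubated with (R)-sulindac at 500 μM or (S)-sulindac at 200 μM plus NADPH-regenerating system in 100 mM potassium phosphate pH 7.4 at 37°C, linear up to 90 min; acetonitrile stop; sulfone by C18 HPLC at 330 nm; ≥3 runs; pmol/pmol enzyme/h, mean ± S.E.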

[11] = system: Plasma; assay: Drug metabolism in Sprague-Dawley rat plasma assessed as sulindac sulfone formation at 2 mg, ip after 0.5 to 4 hrs by HPLC analysis; settings: in vivo
[12] = Activity of cytochrome P450 in human HepG2 cells assessed as enzyme-mediated drug metabolism at 125 uM preincubated for 2 to 24 hrs followed by compound-washout and fresh compound addition measured after 1 hr by HPLC analysis; type: ADME, cell-based; settings: hepg2, 1 h
Summary of the method: (§5)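 HepG2 cells in MEM/10% FBS grown to 80% confluence, pretreated 2–24 h with 125 μM (R)- or (S)-sulindac at 37°C, 5% CO2; washed with PBS, then 200 μM (R)- or (S)-sulindac in fresh medium for 1 h at 37°C; medium mixed with 3 volumes acetonitrile and analysed by HPLC for sulfone.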

[13] = system: Zone of skin; assay: Drug metabolism in Sprague-Dawley rat skin assessed as sulindac sulfide formation at 2 mg, ip after 0.5 to 4 hrs by HPLC analysis; settings: in vivo
[14] = Drug metabolism assessed as Escherichia coli MSRB-mediated reduced product formation; type: ADME
[15] = biological target: T1, Methionine-R-sulfoxide reductase B1; assay: Drug metabolism in rat liver ammonium sulfate fraction assessed as MSRB1-mediated reduced product formation measured per mg of protein at 200 uM by HPLC analysis; type: ADME, tissue-based; summary of the method: as §2
[16] = biological target: Cytochrome P450 1A2 (Homo sapiens, UniProt P05177); assay: Drug metabolism assessed as human recombinant CYP1A2-mediated sulindac sulfone formation measured per pmol of protein at 500 uM after 90 mins by HPLC analysis; type: ADME; settings: recombinant enzyme, 1.5 h; summary of the method: as §4
Chain of Cytochrome P450 1A2 (Homo sapiens, UniProt P05177) (P05177 whole entry): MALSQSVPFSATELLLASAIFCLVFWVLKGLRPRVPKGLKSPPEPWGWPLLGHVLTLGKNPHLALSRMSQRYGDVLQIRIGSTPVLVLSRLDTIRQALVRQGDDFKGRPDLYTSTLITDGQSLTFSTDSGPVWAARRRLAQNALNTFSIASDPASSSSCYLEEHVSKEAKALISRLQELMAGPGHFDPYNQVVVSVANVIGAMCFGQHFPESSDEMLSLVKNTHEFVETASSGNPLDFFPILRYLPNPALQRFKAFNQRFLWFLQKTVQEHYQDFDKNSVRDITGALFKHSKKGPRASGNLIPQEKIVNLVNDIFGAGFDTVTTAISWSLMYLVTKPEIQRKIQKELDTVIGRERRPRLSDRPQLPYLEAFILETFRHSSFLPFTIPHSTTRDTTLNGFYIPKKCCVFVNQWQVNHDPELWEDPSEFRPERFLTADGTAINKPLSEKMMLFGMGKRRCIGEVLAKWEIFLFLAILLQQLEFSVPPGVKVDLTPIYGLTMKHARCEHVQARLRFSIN

[17] = system: Zone of skin; assay: Drug metabolism in Sprague-Dawley rat skin assessed as sulindac sulfone formation at 2 mg, ip after 0.5 to 4 hrs by HPLC analysis; settings: in vivo
[18] = biological target: Cytochrome P450 1A2 (Rattus norvegicus, UniProt P04799); assay: Drug metabolism assessed as rat recombinant CYP1A2-mediated sulindac sulfone formation measured per pmol of protein at 500 uM after 90 mins by HPLC analysis; type: ADME; settings: recombinant enzyme, 1.5 h; summary of the method: as §4
[19] = system: A549; assay: Potentiation of TBHP-induced cytotoxicity in human A549 cells at 500 uM incubated for 48 hrs prior to TBHP-challenge measured after 2 hrs; type: functional, cell-based
[20] = biological target: Cytochrome P450 1B1 (Homo sapiens, UniProt Q16678); assay: Drug metabolism assessed as human recombinant CYP1B1-mediated sulindac sulfone formation measured per pmol of protein at 500 uM after 90 mins by HPLC analysis; type: ADME; settings: recombinant enzyme, 1.5 h; summary of the method: as §4
Chain of Cytochrome P450 1B1 (Q16678 whole entry): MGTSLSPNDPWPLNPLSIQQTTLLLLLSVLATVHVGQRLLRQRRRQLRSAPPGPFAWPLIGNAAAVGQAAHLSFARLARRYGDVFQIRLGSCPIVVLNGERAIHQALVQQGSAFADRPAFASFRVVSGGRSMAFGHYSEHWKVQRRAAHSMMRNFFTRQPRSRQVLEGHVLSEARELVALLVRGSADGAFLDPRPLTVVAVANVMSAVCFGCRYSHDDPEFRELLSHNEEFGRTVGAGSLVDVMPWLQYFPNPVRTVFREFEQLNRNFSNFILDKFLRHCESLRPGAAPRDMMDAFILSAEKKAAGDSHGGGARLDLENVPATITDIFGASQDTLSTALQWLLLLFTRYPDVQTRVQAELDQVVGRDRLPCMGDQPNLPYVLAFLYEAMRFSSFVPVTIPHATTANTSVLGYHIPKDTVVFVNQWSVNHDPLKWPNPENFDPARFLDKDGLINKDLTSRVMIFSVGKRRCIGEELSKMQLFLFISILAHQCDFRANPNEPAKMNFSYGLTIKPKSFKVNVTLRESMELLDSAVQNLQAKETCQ

[21] = biological target: Methionine-R-sulfoxide reductase B3 (Homo sapiens, UniProt Q8IXL7); assay: Drug metabolism assessed as human MSRB3-mediated reduced product formation; type: ADME
Chain of Methionine-R-sulfoxide reductase B3 (Q8IXL7 whole entry): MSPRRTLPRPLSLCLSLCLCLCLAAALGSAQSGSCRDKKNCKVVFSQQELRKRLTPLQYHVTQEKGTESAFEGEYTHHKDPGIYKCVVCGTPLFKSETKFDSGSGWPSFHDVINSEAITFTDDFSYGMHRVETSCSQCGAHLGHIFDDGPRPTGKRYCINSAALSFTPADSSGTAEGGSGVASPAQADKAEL

[22] = system: Plasma; assay: Drug metabolism in Sprague-Dawley rat plasma assessed as sulindac sulfide formation at 2 mg, ip after 0.5 to 4 hrs by HPLC analysis; settings: in vivo
[23] = biological target: Cytochrome P450 3A4 (Homo sapiens, UniProt P08684); assay: Drug metabolism assessed as human recombinant CYP3A4-mediated sulindac sulfone formation measured per pmol of protein at 500 uM after 90 mins by HPLC analysis; type: ADME; settings: recombinant enzyme, 1.5 h; summary of the method: as §4
Chain of Cytochrome P450 3A4 (P08684 whole entry): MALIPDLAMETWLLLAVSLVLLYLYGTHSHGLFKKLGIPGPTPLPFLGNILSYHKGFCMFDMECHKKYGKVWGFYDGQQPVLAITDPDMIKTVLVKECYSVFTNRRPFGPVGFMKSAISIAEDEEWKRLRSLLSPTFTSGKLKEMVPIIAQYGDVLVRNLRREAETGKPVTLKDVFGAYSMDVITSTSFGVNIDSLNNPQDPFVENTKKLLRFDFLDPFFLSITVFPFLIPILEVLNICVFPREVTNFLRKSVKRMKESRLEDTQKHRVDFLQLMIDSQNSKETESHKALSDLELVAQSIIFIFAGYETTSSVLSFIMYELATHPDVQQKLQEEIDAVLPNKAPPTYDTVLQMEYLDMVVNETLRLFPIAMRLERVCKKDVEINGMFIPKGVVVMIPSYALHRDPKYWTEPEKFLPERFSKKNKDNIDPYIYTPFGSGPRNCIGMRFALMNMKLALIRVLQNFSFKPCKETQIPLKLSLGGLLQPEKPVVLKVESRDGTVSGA

[24] = biological target: Cytochrome P450 2B1 (Rattus norvegicus, UniProt P00176); assay: Drug metabolism assessed as rat recombinant CYP2B1-mediated sulindac sulfone formation measured per pmol of protein at 500 uM after 90 mins by HPLC analysis; type: ADME; settings: recombinant enzyme, 1.5 h; summary of the method: as §4
[25] = biological target: Cytochrome P450 2C19 (Homo sapiens, UniProt P33261); assay: Drug metabolism assessed as human recombinant CYP2C19-mediated sulindac sulfone formation measured per pmol of protein at 500 uM after 90 mins by HPLC analysis; type: ADME; settings: recombinant enzyme, 1.5 h; summary of the method: as §4
Chain of Cytochrome P450 2C19 (P33261 whole entry): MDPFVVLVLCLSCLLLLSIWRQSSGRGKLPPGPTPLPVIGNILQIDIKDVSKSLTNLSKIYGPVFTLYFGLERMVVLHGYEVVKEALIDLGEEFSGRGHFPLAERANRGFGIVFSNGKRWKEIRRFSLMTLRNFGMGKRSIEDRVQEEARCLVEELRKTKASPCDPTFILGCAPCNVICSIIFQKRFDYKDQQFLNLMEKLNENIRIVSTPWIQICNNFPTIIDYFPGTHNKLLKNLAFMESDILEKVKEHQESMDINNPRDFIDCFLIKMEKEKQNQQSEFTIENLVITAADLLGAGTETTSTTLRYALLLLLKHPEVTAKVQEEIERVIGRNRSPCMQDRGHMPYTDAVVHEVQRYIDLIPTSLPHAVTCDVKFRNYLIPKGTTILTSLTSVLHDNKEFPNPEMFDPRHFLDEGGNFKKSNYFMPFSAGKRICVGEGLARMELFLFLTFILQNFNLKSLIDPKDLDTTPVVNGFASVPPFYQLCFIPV

[26] = biological target: T1, Methionine-R-sulfoxide reductase B1; assay: Drug metabolism in rat liver S100 fraction assessed as MSRB1-mediated reduced product formation measured per mg of protein at 200 uM by HPLC analysis; type: ADME, tissue-based; summary of the method: as §2
[27] = system: Liver microsome; assay: Drug metabolism in rat liver microsomes assessed as sulindac sulfone formation at 200 µM after 60 mins by HPLC analysis in presence of NADPH; settings: 1 h
[28] = biological target: Cytochrome P450 2C9 (Homo sapiens, UniProt P11712); assay: Drug metabolism assessed as human recombinant CYP2C9-mediated sulindac sulfone formation measured per pmol of protein at 500 uM after 90 mins by HPLC analysis; type: ADME; settings: recombinant enzyme, 1.5 h; summary of the method: as §4
Chain of Cytochrome P450 2C9 (P11712 whole entry): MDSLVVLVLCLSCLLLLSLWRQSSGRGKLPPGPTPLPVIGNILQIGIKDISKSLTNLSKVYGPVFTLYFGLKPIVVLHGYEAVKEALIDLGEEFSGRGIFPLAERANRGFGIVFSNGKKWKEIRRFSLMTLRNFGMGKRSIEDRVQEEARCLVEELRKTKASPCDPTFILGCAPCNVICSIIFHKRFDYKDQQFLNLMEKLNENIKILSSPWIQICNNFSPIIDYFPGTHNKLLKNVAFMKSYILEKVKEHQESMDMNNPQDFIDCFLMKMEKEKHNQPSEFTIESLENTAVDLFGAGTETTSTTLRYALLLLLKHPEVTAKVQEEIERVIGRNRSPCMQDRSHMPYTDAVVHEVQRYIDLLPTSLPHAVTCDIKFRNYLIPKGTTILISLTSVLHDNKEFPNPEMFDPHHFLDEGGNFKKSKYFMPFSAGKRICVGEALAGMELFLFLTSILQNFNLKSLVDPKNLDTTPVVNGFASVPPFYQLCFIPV

[29] = biological target: T1, Methionine-R-sulfoxide reductase B1; assay: Drug metabolism in rat liver G50 fraction assessed as MSRB1-mediated reduced product formation measured per mg of protein at 200 uM by HPLC analysis; type: ADME, tissue-based; summary of the method: as §3
[30] = biological target: Cytochrome P450 3A2 (Rattus norvegicus, UniProt P05183); assay: Drug metabolism assessed as rat recombinant CYP3A2-mediated sulindac sulfone formation measured per pmol of protein at 500 uM after 90 mins by HPLC analysis; type: ADME; settings: recombinant enzyme, 1.5 h; summary of the method: as §4
Chain of Cytochrome P450 3A2 (P05183 whole entry): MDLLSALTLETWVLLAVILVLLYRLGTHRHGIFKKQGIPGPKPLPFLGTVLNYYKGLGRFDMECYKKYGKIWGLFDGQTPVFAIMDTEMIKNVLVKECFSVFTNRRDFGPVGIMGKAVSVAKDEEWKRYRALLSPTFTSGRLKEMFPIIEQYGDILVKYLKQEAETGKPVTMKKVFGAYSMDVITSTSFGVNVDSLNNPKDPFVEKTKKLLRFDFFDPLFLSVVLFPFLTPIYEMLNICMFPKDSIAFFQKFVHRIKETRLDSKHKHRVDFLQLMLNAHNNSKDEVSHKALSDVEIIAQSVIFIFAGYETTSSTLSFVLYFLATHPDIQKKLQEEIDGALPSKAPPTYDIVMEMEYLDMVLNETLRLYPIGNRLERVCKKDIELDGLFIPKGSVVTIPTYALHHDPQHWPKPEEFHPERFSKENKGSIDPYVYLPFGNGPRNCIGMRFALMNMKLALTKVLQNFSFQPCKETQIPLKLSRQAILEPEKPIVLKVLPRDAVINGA

[31] = system: Liver; assay: Drug metabolism in Sprague-Dawley rat liver assessed as sulindac sulfide formation at 2 mg, ip after 0.5 to 4 hrs by HPLC analysis; settings: in vivo
[32] = biological target: Cytochrome P450 1A1 (Rattus norvegicus, UniProt P00185); assay: Drug metabolism assessed as rat recombinant CYP1A1-mediated sulindac sulfone formation measured per pmol of protein at 500 uM after 90 mins by HPLC analysis; type: ADME; settings: recombinant enzyme, 1.5 h; summary of the method: as §4
Chain of Cytochrome P450 1A1 (P00185 whole entry): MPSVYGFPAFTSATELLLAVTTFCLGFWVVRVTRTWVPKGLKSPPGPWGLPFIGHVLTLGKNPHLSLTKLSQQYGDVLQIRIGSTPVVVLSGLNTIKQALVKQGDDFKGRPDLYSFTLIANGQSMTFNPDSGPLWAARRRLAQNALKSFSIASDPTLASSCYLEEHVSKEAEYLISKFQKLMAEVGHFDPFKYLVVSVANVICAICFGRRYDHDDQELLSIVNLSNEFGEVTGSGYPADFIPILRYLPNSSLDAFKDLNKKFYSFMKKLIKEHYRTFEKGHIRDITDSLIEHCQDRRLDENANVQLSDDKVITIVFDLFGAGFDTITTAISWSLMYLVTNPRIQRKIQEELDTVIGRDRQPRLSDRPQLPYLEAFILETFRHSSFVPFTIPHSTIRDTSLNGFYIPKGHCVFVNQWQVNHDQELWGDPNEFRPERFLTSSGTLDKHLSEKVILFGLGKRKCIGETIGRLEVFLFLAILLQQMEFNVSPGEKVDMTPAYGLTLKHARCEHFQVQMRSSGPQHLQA

[33] = biological target: Methionine-R-sulfoxide reductase B2, mitochondrial (Homo sapiens, UniProt Q9Y3D2); assay: Drug metabolism assessed as human MSRB2-mediated reduced product formation; type: ADME
Chain of Methionine-R-sulfoxide reductase B2, mitochondrial (Q9Y3D2 whole entry): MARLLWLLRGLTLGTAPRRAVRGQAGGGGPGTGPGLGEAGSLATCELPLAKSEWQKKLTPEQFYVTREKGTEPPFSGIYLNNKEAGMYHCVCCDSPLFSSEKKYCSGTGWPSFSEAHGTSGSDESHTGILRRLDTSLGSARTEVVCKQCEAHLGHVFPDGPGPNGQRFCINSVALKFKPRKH

[34] = system: MRC5; assay: Cytoprotective activity in TBHP-induced human MRC5 cells at 500 uM incubated for 48 hrs prior to TBHP-challenge measured after 2 hrs; type: functional, cell-based
Summary of the method: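 Normal lung cells preincubated 48 h with 500 μM (R)- or (S)-sulindac or no drug, then challenged with TBHP; viability expressed as percent of cells not exposed to TBHP; mean and S.E. of five repeats; p < 0.05 versus no-drug controls.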

[35] = system: Liver; assay: Drug metabolism in Sprague-Dawley rat liver assessed as sulindac sulfone formation at 2 mg, ip after 0.5 to 4 hrs by HPLC analysis; settings: in vivo
[36] = biological target: T1, Methionine-R-sulfoxide reductase B1; assay: Drug metabolism in rat liver DEAE fraction assessed as MSRB1-mediated reduced product formation measured per mg of protein at 200 uM by HPLC analysis; type: ADME, tissue-based; summary of the method: as §3
[37] = system: Liver microsome; assay: Drug metabolism in rat liver microsomes at […] after 60 mins by HPLC analysis; type: ADME; settings: 1 h
Summary of the method: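 Uninduced rat liver microsomes (100,000g pellet, washed), 20–80 μg protein, incubated with 20 nmol sulindac epimer in 100 μl 100 mM potassium phosphate pH 7.4 with NADPH-regenerating system (1.5 mM NADPH, 5 mM glucose 6-phosphate, G6PDH, 5 mM MgCl2), 60 min, 37°C. Stopped with 3 volumes acetonitrile; sulfone quantified by C18 HPLC. Six rat preparations.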

[38] = Drug metabolism in human HepG2 cells assessed as induction of cytochrome P450-mediated sulindac sulfone formation at 125 uM preincubated for 2 to 24 hrs followed by compound-washout and fresh compound addition measured after 1 hr by HPLC analysis; type: ADME, cell-based; settings: hepg2, 1 h; summary of the method: as §5
[39] = biological target: Cytochrome P450 2D6 (Homo sapiens, UniProt P10635); assay: Drug metabolism assessed as human recombinant CYP2D6-mediated sulindac sulfone formation measured per pmol of protein at 500 uM after 90 mins by HPLC analysis; type: ADME; settings: recombinant enzyme, 1.5 h; summary of the method: as §4
Chain of Cytochrome P450 2D6 (P10635 whole entry): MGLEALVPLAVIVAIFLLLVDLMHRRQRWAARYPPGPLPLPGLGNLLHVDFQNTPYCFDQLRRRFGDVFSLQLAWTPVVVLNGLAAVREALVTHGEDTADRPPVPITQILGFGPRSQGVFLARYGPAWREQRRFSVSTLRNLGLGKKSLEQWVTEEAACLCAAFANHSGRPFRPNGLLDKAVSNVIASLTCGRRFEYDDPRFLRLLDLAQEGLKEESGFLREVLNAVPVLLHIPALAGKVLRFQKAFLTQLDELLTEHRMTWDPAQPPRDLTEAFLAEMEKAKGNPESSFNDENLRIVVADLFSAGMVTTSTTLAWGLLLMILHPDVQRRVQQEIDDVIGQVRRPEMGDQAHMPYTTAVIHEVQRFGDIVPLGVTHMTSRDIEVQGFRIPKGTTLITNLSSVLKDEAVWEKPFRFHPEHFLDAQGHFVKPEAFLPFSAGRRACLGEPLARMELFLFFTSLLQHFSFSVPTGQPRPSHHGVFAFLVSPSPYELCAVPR

SMILES: CN(C)c1ccc(/N=N/c2ccc(S(=O)(=O)N[C@@H](CC[S@@+](C)[O-])C(=O)O)cc2)cc1
- Drug metabolism [1]: metabolite_detected
- Drug metabolism [2]: metabolite_detected
- Drug metabolism [3]: metabolite_detected
- Drug metabolism [4]: metabolite_detected

SMILES: CSCC[C@H](NS(=O)(=O)c1ccc(/N=N/c2ccc(N(C)C)cc2)cc1)C(=O)O
- Drug metabolism [5]: metabolite_detected
- Drug metabolism [6]: metabolite_detected
- Drug metabolism [7]: metabolite_detected
- Drug metabolism [8]: metabolite_detected

SMILES: CC1=C(CC(=O)O)c2cc(F)ccc2/C1=C\c1ccc([S+](C)[O-])cc1 (single isomer, unassigned)
- Drug metabolism [9]: metabolite_not_detected
- Drug metabolism [10]: metabolite_not_detected
- Drug metabolism [11]: metabolite_detected
- Drug metabolism [12]: metabolite_detected
- Drug metabolism [13]: metabolite_detected
- Drug metabolism [14]: metabolite_not_detected
- Drug metabolism [15]: 5.6 nmol/h
- Drug metabolism [16]: 130 pmol/h
- Drug metabolism [17]: metabolite_detected
- Drug metabolism [18]: 460 pmol/h
- Activity [19]: Active
- Drug metabolism [20]: 73 pmol/h
- Drug metabolism [21]: metabolite_not_detected
- Drug metabolism [22]: metabolite_detected
- Drug metabolism [23]: 47 pmol/h
- Drug metabolism [24]: metabolite_not_detected
- Drug metabolism [25]: metabolite_not_detected
- Drug metabolism [26]: 4.2 nmol/h
- Drug metabolism [27]: metabolite_detected
- Drug metabolism [28]: metabolite_not_detected
- Drug metabolism [29]: 1160 nmol/h
- Drug metabolism [30]: metabolite_not_detected
- Drug metabolism [31]: metabolite_detected
- Drug metabolism [32]: 380 pmol/h
- Drug metabolism [33]: metabolite_not_detected
- Activity [34]: Active
- Drug metabolism [35]: metabolite_detected
- Drug metabolism [36]: 32.6 nmol/h
- Drug metabolism [37]: metabolite_not_detected
- Drug metabolism [38]: metabolite_detected
- Drug metabolism [39]: metabolite_not_detected
